# MEKK2mut PB1 HTS – MEK5 binding signal on mutant MEKK2 PB1, primary screen, biochemical, multiplex bead flow cytometry, Alexa488-MEK5; 290,000 compounds, 0.35% hits; AID 1530, 2009; Alexa488-MEK5 binding to MEKK2 mutant; percent response, % at 10 µM; in the data active = percent response above about 24%, passing the limit was not always enough
# Hep lipid drop – inhibitors of hepatocyte lipid droplet formation, primary screen, imaging, high-throughput imaging, BODIPY stain; AML12 mouse hepatocytes, oleate lipid droplets; inhibition, % at 6.5 µM; 240,000 compounds, 0.4% hits;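 active = lipid droplet intensity inhibited by at least 50%, with more than 500 cells counted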
#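 Material – mouse AML12 hepatocyte cell line, fixed after treatment · Compound dosing – one dose, 6.5 µM compound · Times – compound with oleate, overnight · Measured by – Image-based BODIPY and DAPI two-channel analysis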
# MEKK2wt PB1 HTS – modulators of MEK5 binding to wildtype MEKK2, primary screen, biochemical, multiplex bead flow cytometry, Alexa488-MEK5; AID 1531, 2009; Mitogen-activated protein kinase kinase kinase 2 (Homo sapiens), Q9Y2U5; Alexa488-MEK5 binding to MEKK2 WT; actives lie on both sides; binding response (% of control), % at 10 µM; 290,000 compounds, 1.1% hits; in the data active = binding response below about 67% or above about 130%
# MEKK3 PB1 HTS – modulators of MEKK3-MEK5 PB1 binding, primary screen, biochemical, wildtype MEKK3, multiplex bead flow cytometry, Alexa488-MEK5. Mitogen-activated protein kinase kinase kinase 3 (Homo sapiens), Q99759. bead-based flow cytometry, Alexa488-MEK5 binding to MEKK3; actives lie on both sides; 0 = blocked by unlabeled MEK5, 100 = vehicle. binding response (% of control), % at 10 µM. 290,000 compounds, 1.4% hits;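 active = binding response more than 3 SD above or below the average of its plate-row segment, actives on both sides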;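 also: Alexa488 bead fluorescence after subtracting the streptavidin-only scavenger bead signal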
# Target sequence (Q99759 whole entry, looked up): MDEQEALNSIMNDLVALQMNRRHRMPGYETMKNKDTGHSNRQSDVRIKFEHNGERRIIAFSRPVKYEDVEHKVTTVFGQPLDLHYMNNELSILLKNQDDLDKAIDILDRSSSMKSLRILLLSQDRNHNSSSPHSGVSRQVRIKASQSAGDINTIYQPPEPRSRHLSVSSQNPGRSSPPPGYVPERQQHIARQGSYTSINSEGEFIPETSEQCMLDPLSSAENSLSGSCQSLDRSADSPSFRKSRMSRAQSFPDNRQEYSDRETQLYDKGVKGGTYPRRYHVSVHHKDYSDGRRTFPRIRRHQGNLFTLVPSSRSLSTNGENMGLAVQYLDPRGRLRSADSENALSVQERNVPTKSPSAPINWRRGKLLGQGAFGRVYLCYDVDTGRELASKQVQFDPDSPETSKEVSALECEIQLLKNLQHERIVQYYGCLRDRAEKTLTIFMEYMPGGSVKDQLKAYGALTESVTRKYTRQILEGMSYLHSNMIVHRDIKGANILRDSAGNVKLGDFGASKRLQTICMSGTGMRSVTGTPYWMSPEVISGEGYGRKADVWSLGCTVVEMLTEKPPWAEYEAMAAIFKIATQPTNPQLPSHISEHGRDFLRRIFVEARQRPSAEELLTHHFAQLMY
# MEKK2wt confirm – modulators of MEK5 binding to wildtype MEKK2, confirmation, biochemical, single concentration, multiplex bead flow cytometry; shares compounds with MEKK3 PB1 HTS; Alexa488-MEK5 binding to MEKK2 WT; actives lie on both sides; 5,900 compounds, 2.4% hits; binding response (% of control), % at 10 µM; in the data active = binding response below about 16% or above about 210%; inactive = in between
# MEKK2mut confirm – mutant MEKK2 PB1-MEK5 binding signal retest – biochemical, single concentration, multiplex bead flow cytometry, confirmation; percent response, % at 10 µM; shares compounds with MEKK3 PB1 HTS; AID 1893, 2009; Alexa488-MEK5 binding to MEKK2 mutant; 5,900 compounds, 2% hits; in the data active = percent response mostly above about 71%, no sharp cut-off; inactive = mostly below about 38%;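 also: higher means compound restores mutant binding toward wildtype level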
# MEKK3-MEK5 inh – MEKK3 wild-type PB1 binding to MEK5, inhibitors, confirmation, biochemical, bead multiplex flow cytometry, single concentration, wildtype; binding response (% of control), % at 10 µM; 5,900 compounds, 1.8% hits; shares compounds with MEKK3 PB1 HTS; AID 1894, 2009; Alexa488-MEK5 binding to MEKK3; stronger effect = lower value;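 active = binding response below 72% of control, or above a set upper limit, though filed actives all read lower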;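 also: 100% = DMSO only wells and 0% = binding blocked by excess unlabeled MEK5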
# An asterisk follows results filed as active; ? = inconclusive; nt = not tested or not shown; [ ] = another dose, or the depositor's remark. A selection: hits, their analogues and other compounds. The true share with any hit is near 2.6%.
SMILES,MEKK2mut PB1 HTS,Hep lipid drop,MEKK2wt PB1 HTS,MEKK3 PB1 HTS,MEKK2wt confirm,MEKK2mut confirm,MEKK3-MEK5 inh
Cc1ccc(NC(=S)NC2CCN(Cc3ccccc3)CC2)cc1,-1,23,97,98,nt,nt,nt
CC(C)(C)c1ccc(C(=O)OCC(=O)Nc2sc3c(c2C#N)CCC3)cc1,1,4,106,132*,76,-19,74
COc1cccc(CN2CCCC(CNC(=O)c3ccc(F)cc3)C2)c1OC (configuration not stated),-9,0,98,101,nt,nt,nt
CC1(OC(=O)C2CCCC2)C(=O)C=C2C=C(c3ccsc3)N(C(CO)CO)C=C2C1=O (configuration not stated),5,18,110,107,nt,nt,nt
O=C(NNc1cc(Cl)ccc1Cl)c1c(F)cccc1Cl,25,-12,124,129*,108,5,106
Cc1ccc2nc(SC(C(=O)Nc3ccc(F)cc3)c3ccccc3)[nH]c2c1 (configuration not stated),1,-27,123,153*,88,5,103
O=[N+]([O-])c1cc2c(cc1CN1CCN(CCOCCO)CC1)OCO2,23,1,149*,112,99,-1,99
COC(=O)CCC(=O)OC1(C)C(=O)C=C2C=C(C3CC3)N(CCCCO)C=C2C1=O (configuration not stated),2,2,141*,118,87,-11,84
CCOc1cc2c(cc1/C=C1/NC(=O)N(CC(=O)OC)C1=O)OCO2,-3,2,92,99,nt,nt,nt
CCCCN(C)C(=O)Cn1c(=O)oc2cc(S(=O)(=O)N3CC(C)CC(C)C3)ccc21 (configuration not stated),29,2,117,132*,111,9,102
Cc1oc(-c2ccccc2)nc1CSc1nc2c(c(=O)[nH]1)CCC2,-8,-27,74,60*[inhibitor],109,4,102
O=C(Cc1ccccc1F)NC1CCCN(Cc2ccc(Cl)cc2)C1 (configuration not stated),10,-15,113,109,nt,nt,nt
Cc1c(/C=N\NC(=O)C2COc3ccccc3O2)c2ccccc2n1C (configuration not stated),15,?,26*[inhibitor],96,101,9,102
COc1cc(/C=C/C(=O)O)cc(S(=O)(=O)NCCCC(=O)O)c1OC,-4,-15,104,103,nt,nt,nt
CCn1c(SCC(=O)N=Nc2c(O)[nH]c3ccccc23)nnc1-c1ccc(C(C)(C)C)cc1,1,1,111,132*,99,-3,99
CCn1c(=O)cc(OCC(=O)NCCc2ccc(OC)c(OC)c2)c2ccccc21,7,-3,108,104,nt,nt,nt
CN(C)C(=S)Nc1ccc2c(c1)OCCO2,3,19,99,101,nt,nt,nt
COc1cc(CNCCc2ccc(S(N)(=O)=O)cc2)ccc1OCc1ccc(Cl)cc1,71*,nt,232*,105,150,20,108
Cc1ccc2cc(CN(CCN3CCOCC3)Cc3nnnn3Cc3ccco3)c(=O)[nH]c2c1C,-69,nt,2.0*[inhibitor],2.0*[inhibitor],106,5,103
CCSC(=O)NC1CCCCC1,-25,6,93,87,nt,nt,nt
Cc1cc(OCc2cc(C(=O)NCCN3CCCCC3CO)no2)cc(C)c1Cl (configuration not stated),19,32,136*,106,133,18,106
CCS(=O)(=O)c1ccc2oc(SCC(=O)N3CCCCC3)nc2c1,-14,6,67,48*[inhibitor],107,3,106
Cc1ccc(-c2csc(N(C)C(=O)c3c(C)nn(-c4ccccc4)c3Cl)n2)cc1,-7,-3,91,92,nt,nt,nt
O=C(O)CNC(=S)N(Cc1ccccc1Cl)C1CCCCC1,-14,2,63,48*[inhibitor],87,-11,85
